Experimental data: ChEMBL document CHEMBL4014347, “Targeting Mycolic Acid Transport by Indole-2-carboxamides for the Treatment of Mycobacterium abscessus Infections” (J Med Chem, 2017)
Converted amounts (≈) assume the structure as drawn. The source made the active and inactive calls. The calls are words filed in the database; no cut-off is given here.

What was measured:
[1] = test system: Mycobacteroides abscessus; experiment: Inhibition of MmpL3 in Mycobacterium abscessus CIP104536 smooth variant assessed as increase in accumulation of trehalose monomycolate up to 6.2 ug/ml preincubated for 1 hr followed by [14C]acetic acid addition measured after 2 hrs by TLC based autoradiography analysis
Procedure, shortened: (§1)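 Exponential cultures in 7H9 with OADC exposed to increasing drug concentrations for 1 h at 37 °C with agitation, then labelled with 1 μCi/mL [14C]acetate (56 mCi/mmol) for 2 h; apolar lipids (TMM, TDM) run on TLC in chloroform/methanol/water 40:8:1; MAME and arabinogalactan-bound mycolates in petroleum ether/acetone 95:5; autoradiography.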

[2] = test system: Mycobacterium tuberculosis; experiment: Inhibition of C-terminal His-tagged Mycobacterium tuberculosis Ag85C expressed in Escherichia coli C41 (DE3) at 2.5 to 50 uM after 1 hr by resorufin butyrate-based fluorescence assay
Procedure, shortened: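 Purified Ag85C mycolyltransferase activity measured with the fluorescent probe resorufin butyrate; compounds tested at 2.5 to 50 μM.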

[3] = Protein binding in rat plasma at 5 uM after 10 mins by LC-MS/MS analysis; type: ADME, cell-free; details: read-out: PPB (converted)
Procedure, shortened: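 Ultracentrifugation method: 5 μM compound in mouse or rat plasma (from DMSO stock), 10 min at 37 °C; total concentration from incubated plasma, unbound from middle-layer supernatant after 200000g for 4.5 h; niflumic acid internal standard, acetonitrile, filtered, LC-MS/MS.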

Cytochrome P450 2C19 = Cytochrome P450 2C19 (Homo sapiens, UniProt P33261); experiment: Inhibition of CYP2C19 in human liver microsomes preincubated for 5 mins followed by NADPH addition measured after 40 mins by LC-MS/MS analysis; type: ADME
Cytochrome P450 2C19, sequence (P33261 whole entry): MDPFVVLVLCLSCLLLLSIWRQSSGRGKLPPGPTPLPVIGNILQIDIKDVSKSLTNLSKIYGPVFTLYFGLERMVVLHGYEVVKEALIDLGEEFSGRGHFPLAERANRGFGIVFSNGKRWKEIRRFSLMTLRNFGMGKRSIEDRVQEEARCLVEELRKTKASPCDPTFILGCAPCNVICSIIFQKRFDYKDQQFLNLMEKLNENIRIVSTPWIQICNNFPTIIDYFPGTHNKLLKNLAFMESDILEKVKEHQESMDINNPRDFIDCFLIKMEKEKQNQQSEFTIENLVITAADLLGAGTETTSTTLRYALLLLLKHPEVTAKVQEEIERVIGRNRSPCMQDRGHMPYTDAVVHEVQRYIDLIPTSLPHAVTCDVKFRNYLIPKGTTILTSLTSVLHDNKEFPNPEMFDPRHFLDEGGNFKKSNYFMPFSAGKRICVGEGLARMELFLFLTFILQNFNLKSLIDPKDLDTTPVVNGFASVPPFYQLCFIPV

[4] = test system: Mycobacteroides abscessus; experiment: Antibacterial activity against Mycobacterium abscessus CIP_OK4-10 harboring MAB_4508 g925c/A309P mutant after 3 to 5 days by two fold serial dilution method; type: functional
Procedure, shortened: (§2)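 Broth microdilution in cation-adjusted Mueller−Hinton broth per CLSI; inoculum 5 × 10^6 CFU/mL of exponential-phase bacteria; two-fold serial dilutions, solvent-only wells as control; 30 °C for 3−5 days; MIC read visually and confirmed by absorbance at 560 nm; triplicate on three independent occasions.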

Vero = experiment: Cytotoxicity against African green monkey Vero cells; type: cell-based; details: Chlorocebus sabaeus
[5] = test system: Mycobacteroides abscessus; experiment: Antibacterial activity against CF patient derived Mycobacterium abscessus subsp. abscessus isolate 2069 smooth variant after 3 to 5 days by two fold serial dilution method; type: functional; procedure, shortened: as §2
[6] = test system: Mycobacteroides abscessus; experiment: Antibacterial activity against CF patient derived Mycobacterium abscessus subsp. abscessus rough variant after 3 to 5 days by two fold serial dilution method; type: functional; procedure, shortened: as §2
[7] = test system: Mycobacteroides abscessus; experiment: Antibacterial activity against CF patient derived Mycobacterium abscessus subsp. massiliense isolate 185 smooth variant after 3 to 5 days by two fold serial dilution method; type: functional; procedure, shortened: as §2
[8] = test system: Mycobacteroides abscessus; experiment: Antibacterial activity against CF patient derived Mycobacterium abscessus subsp. massiliense isolate 122 smooth variant after 3 to 5 days by two fold serial dilution method; type: functional; procedure, shortened: as §2
[9] = Antibacterial activity against CF patient derived Mycobacterium abscessus subsp. bolletii isolate 116 smooth variant after 3 to 5 days by two fold serial dilution method; type: functional; details: Mycobacteroides abscessus; procedure, shortened: as §2
[10] = Antibacterial activity against non CF patient derived Mycobacterium abscessus subsp. bolletii isolate 17 smooth variant after 3 to 5 days by two fold serial dilution method; type: functional; details: Mycobacteroides abscessus; procedure, shortened: as §2
[11] = Selectivity index, ratio of IC50 for African green monkey Vero cells to MIC=<90 for Mycobacterium tuberculosis; type: toxicity; details: read-out: Selectivity Index
Salmonella typhimurium = experiment: Mutagenicity in Salmonella typhimurium TA100 in presence of rat liver S9 fraction assessed as increase in revertant colonies at 0.24 to 500 ug/well after 72 hrs by Ames test relative to control; type: toxicity; details: salmonella enterica subsp. enterica serovar typhimurium, s9, 72 h
Procedure, shortened: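 Reverse mutation at histidine locus in S. typhimurium TA98 (frameshift) and TA100 (base-pair substitution), with and without S9; 0.24−500 μg/well; 37 ± 2 °C for 72 h, triplicates; DMSO vehicle; sodium azide, 2-nitrofluorene, 2-aminoanthracene positive controls; positive if revertants rise ≥2-fold over negative control dose-dependently.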

[12] = Antibacterial activity against CF patient derived Mycobacterium abscessus subsp. bolletii isolate 108 rough variant after 3 to 5 days by two fold serial dilution method; type: functional; details: Mycobacteroides abscessus; procedure, shortened: as §2
[13] = test system: Mycobacteroides abscessus; experiment: Antibacterial activity against CF patient derived Mycobacterium abscessus subsp. massiliense isolate 212 smooth variant after 3 to 5 days by two fold serial dilution method; type: functional; procedure, shortened: as §2
[14] = test system: Mycobacteroides abscessus; experiment: Antibacterial activity against Addison's disease patient derived Mycobacterium abscessus subsp. massiliense isolate CIP108297 rough variant after 3 to 5 days by two fold serial dilution method; type: functional; procedure, shortened: as §2
[15] = Antibacterial activity against CF patient derived Mycobacterium abscessus subsp. bolletii isolate 112 rough variant after 3 to 5 days by two fold serial dilution method; type: functional; details: Mycobacteroides abscessus; procedure, shortened: as §2
[16] = test system: Mycobacteroides abscessus; experiment: Effect on de novo mycolic acid biosynthesis in Mycobacterium abscessus CIP104536 smooth variant at 6.2 ug/ml preincubated for 1 hr followed by [14C]acetic acid addition measured after 2 hrs by TLC based autoradiography analysis; type: functional; procedure, shortened: as §1
CYP3A4 = CYP3A4 (Homo sapiens, UniProt P08684); experiment: Inhibition of CYP3A4 in human liver microsomes preincubated for 5 mins followed by NADPH addition at 10 uM measured after 5 mins by LC-MS/MS analysis relative to control; type: ADME
CYP3A4, sequence (P08684 whole entry): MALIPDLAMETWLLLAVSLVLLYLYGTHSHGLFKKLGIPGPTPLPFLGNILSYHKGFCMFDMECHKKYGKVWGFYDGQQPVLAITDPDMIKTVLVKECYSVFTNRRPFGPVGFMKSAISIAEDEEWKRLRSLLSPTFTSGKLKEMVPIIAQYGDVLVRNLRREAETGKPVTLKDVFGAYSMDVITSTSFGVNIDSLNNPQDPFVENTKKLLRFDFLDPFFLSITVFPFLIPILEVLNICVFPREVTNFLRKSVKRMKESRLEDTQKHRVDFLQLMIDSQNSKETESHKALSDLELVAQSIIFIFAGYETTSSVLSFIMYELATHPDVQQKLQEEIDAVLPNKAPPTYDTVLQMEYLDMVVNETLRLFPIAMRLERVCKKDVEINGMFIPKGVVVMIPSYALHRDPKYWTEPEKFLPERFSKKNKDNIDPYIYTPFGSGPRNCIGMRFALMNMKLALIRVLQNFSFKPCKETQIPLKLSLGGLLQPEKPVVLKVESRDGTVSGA

[17] = test system: Mycobacteroides abscessus; experiment: Antibacterial activity against non CF patient derived Mycobacterium abscessus subsp. abscessus isolate CIP104536 rough variant after 3 to 5 days by two fold serial dilution method; type: functional; procedure, shortened: as §2
[18] = test system: Mycobacteroides abscessus; experiment: Antibacterial activity against CF patient derived Mycobacterium abscessus subsp. abscessus isolate 3321 smooth variant after 3 to 5 days by two fold serial dilution method; type: functional; procedure, shortened: as §2
[19] = test system: Mycobacteroides abscessus; experiment: Antibacterial activity against Mycobacterium abscessus CIP104536 smooth variant harboring pMV261 MAB_4508 wild type at 0.5 to 1 ug/ml after 3 days; type: functional
Procedure, shortened: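 M. abscessus overexpressing wild-type or A309P MAB_4508 from pMV261 plated on 7H10 agar with 10% OADC containing drug; plates incubated at 30 °C for 3 days before growth inspection.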

[20] = test system: Mycobacteroides abscessus; experiment: Inhibition of MmpL3 in Mycobacterium abscessus CIP104536 smooth variant assessed as reduction in arabinogalactan mycolation preincubated for 1 hr followed by [14C]acetic acid addition measured after 2 hrs by TLC based autoradiography analysis; procedure, shortened: as §1
[21] = Permeability of the compound at 25 uM at pH 5 after 4 hrs by LC-MS based PAMPA; type: physicochemical; details: read-out: permeability
Procedure, shortened: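 PAMPA: 25 μM compound in aqueous buffer at pH 7.4 or 5.0 (pH adjusted with NaOH) in donor plate, triplicate; acceptor membrane coated with GIT-0 lipid, acceptor sink buffer; 4 h at 25 ± 2 °C; donor and acceptor solutions analysed by LC-MS (UPLC).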

[22] = Antibacterial activity against non CF patient derived Mycobacterium abscessus subsp. bolletii isolate 19 rough variant after 3 to 5 days by two fold serial dilution method; type: functional; details: Mycobacteroides abscessus; procedure, shortened: as §2
[23] = test system: Mycobacteroides abscessus; experiment: Inhibition of MmpL3 A309P mutant in Mycobacterium abscessus CIP104536 smooth variant harboring pMV261 MAB_4508_A309P mutant assessed as reduction in trehalose monomycolate transport at 6.2 ug/ml preincubated for 1 hr followed by [14C]acetic acid addition measured after 2 hrs by TLC based autoradiography analysis; procedure, shortened: as §1

For `O=C(NC1CCCCCC1)c1cc2c(Cl)cc(Cl)cc2[nH]1`, the inhibition [1] was “Active”, the inhibition [2] was “inactive” and the fraction unbound at 10 min, 5 µM [3] was 0.008. It also gave an IC50 (Cytochrome P450 2C19) of no more than 20 µM, an MIC [4] of 32 µg/mL (≈ 98.4 µM) and an IC50 (Vero) of 8 to 16 µg/mL (≈ 24.6 to 49.2 µM). For the same compound, the MIC [5] was 0.125 µg/mL (≈ 0.384 µM), the MIC [6] was 0.125 µg/mL (≈ 0.384 µM) and the MIC [7] was 0.125 µg/mL (≈ 0.384 µM). The MIC [8] was 0.125 µg/mL (≈ 0.384 µM), the MIC [9] was 0.25 µg/mL (≈ 0.769 µM) and the MIC [10] was 0.125 µg/mL (≈ 0.384 µM). The selectivity ratio [11] was 2050 to 4100, the “fold change (FC)” value (Salmonella typhimurium) was less than 2 and the MIC [12] was 0.25 µg/mL (≈ 0.769 µM). It also gave an MIC [13] of 0.125 µg/mL (≈ 0.384 µM), an MIC [14] of 0.125 µg/mL (≈ 0.384 µM) and an MIC [15] of 0.125 µg/mL (≈ 0.384 µM). The Activity [16] was “inactive”, the inhibition at 5 min, 10 µM (CYP3A4) was 1% and the MIC [17] was 0.125 µg/mL (≈ 0.384 µM). For the same compound, the MIC [18] was 0.125 µg/mL (≈ 0.384 µM), the Activity [19] was “Active” and the inhibition [20] was “Dose-dependent effect”. The Papp at 4 h, 25 µM [21] was 0.3 ×10⁻⁶ cm/s, the MIC [22] was 0.125 µg/mL (≈ 0.384 µM) and the inhibition [23] was “Active”.
